Test results from paper PMC5114172 (Journal of applied toxicology : JAT, 2016).

Key:
Type in all cases: cell-based, human
monocyte-depleted PBMCs [1] = test: IL-1β secretion assay; settings: MD-PBMCs; for fold increase in IL-1β secretion: third common donor (F152), 24 h
In short: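 NK cells, MD-PBMCs, PBMCs or granulocytes (1.5 million/mL) or PBMC+granulocytes (0.75 million/mL each), per donor, exposed 24 h, 48 h or 6 days to 0.05–5 μM test compound diluted from DMSO stock, with DMSO controls. Supernatants kept at −70 °C. IL-1β by sandwich ELISA: HRP detection antibody, acid-stopped substrate, A450 against standards. Detection limit 3 pg/mL; triplicates; ANOVA then t test versus control, p<0.05.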

PBMCs with Granulocytes = test: Cell viability, trypan blue exclusion; settings: for Percent Viable Cells: PBMCs with Granulocytes
monocyte-depleted PBMCs [2] = test: Cell viability, trypan blue exclusion; settings: for Percent Viable Cells / decrease in viability: MD-PBMCs
NK cells = test: Cell viability, trypan blue exclusion

## CCC[CH2][Sn][CH2]CCC [DBT, Dibutyltin]
monocyte-depleted PBMCs [1]; donor F166, 48 h, 2.5 μM DBT
  Interleukin 1 beta secreted: 1981 ± 3260 pg/mL
monocyte-depleted PBMCs [1]; donor F166, 6 day, 0.05 μM DBT
  Interleukin 1 beta secreted: 6655 ± 930 pg/mL
monocyte-depleted PBMCs [1]; donor F166, 6 day, 0.1 μM DBT
  Interleukin 1 beta secreted: 4959 ± 11 pg/mL
monocyte-depleted PBMCs [1]; donor F166, 6 day, 0.25 μM DBT
  Interleukin 1 beta secreted: 2424 ± 95 pg/mL
monocyte-depleted PBMCs [1]; donor F166, 6 day, 0.5 μM DBT
  Interleukin 1 beta secreted: 2118 ± 698 pg/mL
monocyte-depleted PBMCs [1]; 50 nM DBT
  fold increase in IL-1β secretion: 2.1 fold
monocyte-depleted PBMCs [1]; 100 nM DBT
  fold increase in IL-1β secretion: 1.4 fold
PBMCs with Granulocytes; PBMC+granulocytes, 24 h, 5 μM DBT
  average decrease in viability: 16%
PBMCs with Granulocytes; 24 h, 0.05 μM DBT
  Percent Viable Cells: 94±3%
PBMCs with Granulocytes; 24 h, 0.1 μM DBT
  Percent Viable Cells: 93±6%
PBMCs with Granulocytes; 24 h, 0.25 μM DBT
  Percent Viable Cells: 93±4%
PBMCs with Granulocytes; 24 h, 0.5 μM DBT
  Percent Viable Cells: 94±5%
PBMCs with Granulocytes; 24 h, 1 μM DBT
  Percent Viable Cells: 88±6%
PBMCs with Granulocytes; 24 h, 2.5 μM DBT
  Percent Viable Cells: 84±8%
PBMCs with Granulocytes; 24 h, 5 μM DBT
  Percent Viable Cells: 77±4 %
PBMCs with Granulocytes; 48 h, 0.05 μM DBT
  Percent Viable Cells: 93±5%
PBMCs with Granulocytes; 48 h, 0.1 μM DBT
  Percent Viable Cells: 94±2%
PBMCs with Granulocytes; 48 h, 0.25 μM DBT
  Percent Viable Cells: 93±5%
PBMCs with Granulocytes; 48 h, 0.5 μM DBT
  Percent Viable Cells: 92±2%
PBMCs with Granulocytes; 48 h, 1 μM DBT
  Percent Viable Cells: 88±10%
PBMCs with Granulocytes; 48 h, 2.5 μM DBT
  Percent Viable Cells: 50±29%
PBMCs with Granulocytes; 48 h, 5 μM DBT
  Percent Viable Cells: 49±12 %
PBMCs with Granulocytes; 6 day, 0.05 μM DBT
  Percent Viable Cells: 80±7%
PBMCs with Granulocytes; 6 day, 0.1 μM DBT
  Percent Viable Cells: 72±10%
PBMCs with Granulocytes; 6 day, 0.25 μM DBT
  Percent Viable Cells: 74±8%
PBMCs with Granulocytes; 6 day, 0.5 μM DBT
  Percent Viable Cells: 54±10 %
PBMCs with Granulocytes; 6 day, 1 μM DBT
  Percent Viable Cells: 50±12 %
PBMCs with Granulocytes; 6 day, 2.5 μM DBT
  Percent Viable Cells: 32±15 %
PBMCs with Granulocytes; 6 day, 5 μM DBT
  Percent Viable Cells: 37±10 %
PBMCs with Granulocytes; PBMCs+granulocytes, 24 h, 0.05–2.5 μM DBT
  effect on viability compared to the control: no effect
monocyte-depleted PBMCs [2]; MD-PBMC, 24 h, 5 μM DBT
  average decrease in viability: 15%
monocyte-depleted PBMCs [2]; 24 h, 0.05 μM DBT
  Percent Viable Cells: 98±2%
monocyte-depleted PBMCs [2]; 24 h, 0.1 μM DBT
  Percent Viable Cells: 98±1%
monocyte-depleted PBMCs [2]; 24 h, 0.25 μM DBT
  Percent Viable Cells: 97±1%
monocyte-depleted PBMCs [2]; 24 h, 0.5 μM DBT
  Percent Viable Cells: 91±8%
monocyte-depleted PBMCs [2]; 24 h, 1 μM DBT
  Percent Viable Cells: 92±4%
monocyte-depleted PBMCs [2]; 24 h, 2.5 μM DBT
  Percent Viable Cells: 74±15 %
monocyte-depleted PBMCs [2]; 24 h, 5 μM DBT
  Percent Viable Cells: 80±9 %
monocyte-depleted PBMCs [2]; 24 h, 2.5 and 5 μM DBT
  decrease in viability: 15%
monocyte-depleted PBMCs [2]; 48 h, 0.05 μM DBT
  Percent Viable Cells: 96±2%
monocyte-depleted PBMCs [2]; 48 h, 0.1 μM DBT
  Percent Viable Cells: 97±1 %
monocyte-depleted PBMCs [2]; 48 h, 0.25 μM DBT
  Percent Viable Cells: 96±2%
monocyte-depleted PBMCs [2]; 48 h, 0.5 μM DBT
  Percent Viable Cells: 94±3%
monocyte-depleted PBMCs [2]; 48 h, 1 μM DBT
  Percent Viable Cells: 80±11 %
monocyte-depleted PBMCs [2]; 48 h, 2.5 μM DBT
  Percent Viable Cells: 56±20 %
  decrease in viability: 38%
monocyte-depleted PBMCs [2]; 48 h, 5 μM DBT
  Percent Viable Cells: 55±10 %
  decrease in viability: 35%
monocyte-depleted PBMCs [2]; 6 day, 0.05 μM DBT
  Percent Viable Cells: 89±8%
monocyte-depleted PBMCs [2]; 6 day, 0.1 μM DBT
  Percent Viable Cells: 86±7%
monocyte-depleted PBMCs [2]; 6 day, 0.25 μM DBT
  Percent Viable Cells: 81±13%
monocyte-depleted PBMCs [2]; 6 day, 0.5 μM DBT
  Percent Viable Cells: 67±13 %
monocyte-depleted PBMCs [2]; 6 day, 1 μM DBT
  Percent Viable Cells: 52±11 %
monocyte-depleted PBMCs [2]; 6 day, 2.5 μM DBT
  Percent Viable Cells: 47±9 %
monocyte-depleted PBMCs [2]; 6 day, 5 μM DBT
  Percent Viable Cells: 52±8 %
NK cells; 24 h, 0.05 μM DBT
  Percent Viable Cells: 97±3%
NK cells; 24 h, 0.1 μM DBT
  Percent Viable Cells: 98±2%
NK cells; 24 h, 0.25 μM DBT
  Percent Viable Cells: 98±1%
NK cells; 24 h, 0.5 μM DBT
  Percent Viable Cells: 95±4%
NK cells; 24 h, 1 μM DBT
  Percent Viable Cells: 92±5%
NK cells; 24 h, 2.5 μM DBT
  Percent Viable Cells: 88±1%
NK cells; 24 h, 5 μM DBT
  Percent Viable Cells: 80±7%
  average decrease in viability: 13%
NK cells; 24 h, 0.05–1 μM DBT
  effect on viability compared to the control: no effect
NK cells; 24 h, 2.5 and 5 μM DBT
  decrease in NK cell viability: about 10%
NK cells; 48 h, 0.05 μM DBT
  Percent Viable Cells: 97±0%
NK cells; 48 h, 0.1 μM DBT
  Percent Viable Cells: 96±1%
NK cells; 48 h, 0.25 μM DBT
  Percent Viable Cells: 93±0 %
NK cells; 48 h, 0.5 μM DBT
  Percent Viable Cells: 90±1 %
NK cells; 48 h, 1 μM DBT
  Percent Viable Cells: 79±12%
NK cells; 48 h, 2.5 μM DBT
  Percent Viable Cells: 61±6 %
NK cells; 48 h, 5 μM DBT
  Percent Viable Cells: 64±8 %
NK cells; 48 h, 2.5 and 5 μM DBT
  reductions in viability: around 35%
NK cells; 6 day, 0.05 μM DBT
  Percent Viable Cells: 75±8%
NK cells; 6 day, 0.1 μM DBT
  Percent Viable Cells: 78±7%
NK cells; 6 day, 0.25 μM DBT
  Percent Viable Cells: 74±9%
NK cells; 6 day, 0.5 μM DBT
  Percent Viable Cells: 68±9%
NK cells; 6 day, 1 μM DBT
  Percent Viable Cells: 69±3%
NK cells; 6 day, 2.5 μM DBT
  Percent Viable Cells: 58±7%
NK cells; 6 day, 5 μM DBT
  Percent Viable Cells: 49±19%
NK cells; 6 days, 0.05–1 μM DBT
  change in viability compared to the control: no change
